According to PubChem BioAssay:
Results filed as inconclusive are left out. Activity calls are given as the source filed them.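 How the source made its calls, unless noted: active means inhibition over a set limit, the all-compound mean plus 3 SD, in both replicate runs; inconclusive means over that limit in just one replicate run; inactive means at or under that limit in both runs.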

Columns and labels:
[1] = S. cerevisiae growth inhibition in permissive medium (OD615), pilot counter-assay for S. cerevisiae lifespan shortening project, permissive growth control (AID 705;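 active means growth inhibition above 25% in both replicates, a cutoff set 3 SD above the mean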); conditions: OD615, 24 h, at 10 µM, active compounds read high
How it was run: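 Test system: Saccharomyces cerevisiae strain carrying genetically modified DeaD replicative-lifespan system; buffer or medium: SC raffinose/galactose permissive medium; dosing: one dose 10 µM, DMSO 0.25% final; times: 24 h exposure, 30 °C; measured by: OD at 615 nm; read-out basis: growth inhibition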

[2] = S. cerevisiae growth inhibition in restrictive medium, OD615, pilot screen, restrictive growth control, yeast lifespan reduction project (AID 706;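 active means growth inhibition above a set limit, 3 SD over mean compound inhibition, in both replicates, cut at about 43% in these data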;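 further: modified DeaD lifespan yeast strain shifted to restrictive glucose medium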); conditions: OD615, 48 h, at 10 µM, active compounds read high
How it was run: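 material = engineered S. cerevisiae DeaD strain | buffer or medium = glucose-based CSMM-D restrictive medium | dosing = one concentration, 10 µM final, 0.25% DMSO | schedule = 4 h pre-growth plus 48 h compound exposure, 30 °C | detection = OD615 absorbance reading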

[3] = doxorubicin toxicity protection in MRP-1 cells – H69AR cells, CellTiter-Glo, duplicate, MRP-1 activator project, pilot screen (AID 807;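 active means viability increase at or above a cutoff of the median across tested compounds plus 3 SD, cut at about 8.5% in these data, passing the limit was not always enough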;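 further: compound pretreatment 18-22 h then 72 h combined with doxorubicin; 0% = doxorubicin alone and 100% = vehicle without doxorubicin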); conditions: H69AR viability with doxorubicin, CellTiter-Glo luminescence; at 10 µM; active compounds read high
[4] = viability of HCT116 without oncogenic beta-catenin – human colon tumor cells, pilot screen (AID 823;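 active means cell viability at or below a set limit in both duplicate runs, the limit being the all-compound median minus 4 SD, cut at about 23% in these data, passing the limit was not always enough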;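 further: 0% = wells killed by 20 µM Hyamine and 100% = untreated DMSO cell wells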); conditions: HCT116 beta-catenin knockout viability, CellTiter-Glo, 60 h; at 10 µM; active compounds read low
[5] = viability of PTEN-null HCT116 cells – cell-based, HCT116 clonal line, CellTiter-Glo, pilot screen (AID 824;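 active means viability at or below 27.92% in each of two runs, the all-compound median minus 4 SD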;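 further: 0% = 20 µM Hyamine control and 100% = vehicle cell control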); conditions: HCT116 PTEN-deleted viability, 60 h, at 10 µM, active compounds read low
[6] = RAM pathway blockade in budding yeast – dse1pr::URA3 reporter, 5-FOA selection, pilot screen (AID 869);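 further: 0% = DMSO wells with no growth and 100% = 10 µM 1-NA-PP1 with full growth; RAM network block rescues cells from 5-FOA so hits raise OD615 growth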; conditions: S. cerevisiae dse1pr::URA3 5-FOA growth, OD615, 2 d; at 10 µM; active compounds read high; strain carries analog-sensitive mutant Cbk1 kinase
[7] = RAM signaling pathway blockade in yeast – S. cerevisiae, Pdr1DBD-CYC8 efflux-inhibited sensitized strain, primary screen (AID 1298;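 active means RAM network inhibition above 8.4% in each of two replicates, 3 SD over the compound average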;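 further: 0% = DMSO untreated cells without growth and 100% = 10 µM 1-NA-PP1 full growth; higher means more yeast growth rescued from 5-FOA killing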); conditions: S. cerevisiae cbk1-as DSE1-URA3 strain, 5-FOA growth OD615, 2 d; at 50 µM; active compounds read high

O=C(NCc1ccc2c(c1)OCO2)C1CCC(CNc2c(N3CCCC3)c(=O)c2=O)CC1 (stereo unspecified)
inactive: growth inhibition [1] -5.55% | growth inhibition [2] -7.12% | viability increase [3] -1.29% | viability [4] 104% | viability [5] 102% | inhibition [6] 3.97% | RAM network inhibition [7] 1.53%

CCOC(=O)c1ccc(NC(=O)CN2C(=O)CSC2=O)cc1
inactive: growth inhibition [1] -1.29% | growth inhibition [2] -0.27% | viability increase [3] 1.63% | viability [4] 95.7% | viability [5] 103% | inhibition [6] 3.08% | RAM network inhibition [7] 4.03%

COCCN(CCOC)Cc1c(O)ccc2c3c(c(=O)oc12)CCC3
inactive: growth inhibition [1] -1.66% | growth inhibition [2] 7.01% | viability increase [3] -1.42% | viability [4] 99.9% | viability [5] 102% | inhibition [6] -0.65% | RAM network inhibition [7] -0.97%

Cc1cccc(OCCCC(=O)Nc2ccc(N3CCOCC3)cc2)c1
inactive: growth inhibition [1] -17% | growth inhibition [2] -11.5% | viability increase [3] -0.5% | viability [4] 90.7% | viability [5] 96.8% | inhibition [6] 2.59% | RAM network inhibition [7] 3.73%

Cc1cccc(NC(=O)C2C(C(=O)O)C3C=CC2C32CC2)c1C (stereo unspecified)
inactive: growth inhibition [1] -2.43% | growth inhibition [2] -9.19% | viability increase [3] -1.67% | viability [4] 95.2% | viability [5] 93.5% | inhibition [6] 1.42% | RAM network inhibition [7] -0.78%

Cc1nn(-c2ccccc2)c2sc(C(=O)OCN3C(=O)c4ccccc4C3=O)cc12
inactive: growth inhibition [1] -8.01% | growth inhibition [2] -6.25% | viability increase [3] -3.32% | viability [4] 83.6% | viability [5] 85.2% | inhibition [6] 2.55% | RAM network inhibition [7] 4.24%

COc1cccc(-c2nnc(NC(=O)C3CCCCC3)o2)c1
inactive: growth inhibition [1] -14% | growth inhibition [2] -2.06% | viability increase [3] -3.8% | viability [4] 83.5% | viability [5] 85.7% | inhibition [6] 1.85% | RAM network inhibition [7] 1.88%

CCCCn1c(NC(=O)c2ccccc2)nc2ccccc21
inactive: growth inhibition [1] 8.39% | growth inhibition [2] -7.56% | viability increase [3] -3.95% | inhibition [6] -0.145% | RAM network inhibition [7] 3.88%
active: viability [4] 22.1% | viability [5] 18.3%

COc1cccc(-c2nc(CS(=O)CC(=O)NC3CC3)c(C)o2)c1 (stereo unspecified)
inactive: growth inhibition [1] 1.62% | growth inhibition [2] 14.2% | viability increase [3] -2.91% | viability [4] 101% | viability [5] 101% | inhibition [6] 0.52% | RAM network inhibition [7] 0.14%

CS(=O)(=O)N1CCN(c2nc(-c3ccc(F)cc3)cs2)CC1
inactive: growth inhibition [1] -4.7% | growth inhibition [2] 1.69% | viability increase [3] -0.68% | viability [4] 90.9% | viability [5] 88.8% | inhibition [6] 2.98% | RAM network inhibition [7] 3.11%

COc1ccc(-c2noc(-c3ccccc3F)n2)cc1
inactive: growth inhibition [1] -9.92% | growth inhibition [2] -12% | viability increase [3] -3.21% | viability [4] 86.6% | viability [5] 83.1% | inhibition [6] 0.965% | RAM network inhibition [7] 4.28%

O=S(=O)(NCCc1csc(-c2cccnc2)n1)c1ccc(Cl)s1
inactive: growth inhibition [1] -15.7% | growth inhibition [2] 13.1% | viability increase [3] 0.96% | viability [4] 87.6% | viability [5] 85.5% | inhibition [6] 1.76% | RAM network inhibition [7] 3.12%

CC1CC(C)CN(C(=O)CSc2nnc(-c3ccc(Cl)s3)o2)C1 (stereo unspecified)
inactive: growth inhibition [1] -4.71% | growth inhibition [2] -6.08% | viability increase [3] 2.04% | viability [4] 96.5% | viability [5] 92.4% | inhibition [6] 0.75% | RAM network inhibition [7] 2.52%

C=CCOC(=O)C1CC=CCC1C(=O)Oc1ccc(F)cc1F (stereo unspecified)
inactive: growth inhibition [1] -18.3% | growth inhibition [2] -15.3% | viability increase [3] -1.32% | viability [4] 100% | viability [5] 94% | inhibition [6] 2.56% | RAM network inhibition [7] 1.82%

C=CCNC(=O)c1ccc(C)cc1Cl
inactive: growth inhibition [1] -13.3% | growth inhibition [2] -2.44% | viability increase [3] -0.26% | viability [4] 95.5% | viability [5] 94.5% | inhibition [6] 1.02% | RAM network inhibition [7] 1.37%

COc1ccccc1OCCNC(=O)c1ccc(S(=O)(=O)N(C)C)cc1
inactive: growth inhibition [1] -3.92% | growth inhibition [2] 3.39% | viability increase [3] -1.91% | viability [4] 100% | viability [5] 91.9% | inhibition [6] -0.715% | RAM network inhibition [7] 2.71%

O=C(N1CCN(c2ccc(F)cc2)CC1)C12CC3CC(CC(C3)C1)C2
inactive: growth inhibition [1] -15.7% | growth inhibition [2] -5.23% | viability increase [3] -0.18% | viability [4] 84.1% | viability [5] 83.6% | inhibition [6] 0.94% | RAM network inhibition [7] 11.5%

COc1cccc(C2NC(=O)NC(C)=C2C(=O)Nc2cc(OC)ccc2OC)c1 (stereo unspecified)
inactive: growth inhibition [1] -7.14% | growth inhibition [2] 0.605% | viability increase [3] -0.51% | viability [4] 95.2% | viability [5] 94.9% | inhibition [6] 1.15% | RAM network inhibition [7] 5.92%
